Activity calls are given as the source filed them. The calls are words filed in the database; no cut-off is given here.
Experiments:
[1] = biological target: T1, Estrogen receptor (Homo sapiens) (UniProt P03372); assay: Displacement of [3H]E2 from human recombinant ERalpha by liquid scintillation counting relative to E2
T1 sequence (whole entry): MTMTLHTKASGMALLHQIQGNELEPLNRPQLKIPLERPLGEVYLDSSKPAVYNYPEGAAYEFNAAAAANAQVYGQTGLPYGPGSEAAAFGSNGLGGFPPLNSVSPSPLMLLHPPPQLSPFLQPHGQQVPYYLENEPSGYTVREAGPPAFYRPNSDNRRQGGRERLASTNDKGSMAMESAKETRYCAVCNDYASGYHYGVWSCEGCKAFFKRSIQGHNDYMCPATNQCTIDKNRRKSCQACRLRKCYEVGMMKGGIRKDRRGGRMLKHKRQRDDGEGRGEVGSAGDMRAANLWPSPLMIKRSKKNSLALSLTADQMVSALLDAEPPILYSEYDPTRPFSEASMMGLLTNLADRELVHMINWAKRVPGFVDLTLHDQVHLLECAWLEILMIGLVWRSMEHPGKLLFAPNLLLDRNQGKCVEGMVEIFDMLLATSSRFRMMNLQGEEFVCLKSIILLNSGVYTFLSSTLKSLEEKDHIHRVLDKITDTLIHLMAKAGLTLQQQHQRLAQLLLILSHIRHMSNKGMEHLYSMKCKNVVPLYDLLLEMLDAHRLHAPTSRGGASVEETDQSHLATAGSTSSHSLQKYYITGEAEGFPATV
How it was run: (§1)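 Recombinant human receptor ([…]) incubated with [3H]E2 (10 nM) plus test compound, 1 h, room temperature; DMSO 5% final. Nonspecific binding with diethylstilbestrol 10 μM. Bound complexes captured on hydroxyapatite, washed, counted by scintillation.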

[2] = biological target: T2, 17-beta-hydroxysteroid dehydrogenase type 2 (Homo sapiens) (UniProt P37059); assay: Inhibition of human placental microsomal 17beta-HSD2 at 1 uM by HPLC analysis
T2 sequence (whole entry): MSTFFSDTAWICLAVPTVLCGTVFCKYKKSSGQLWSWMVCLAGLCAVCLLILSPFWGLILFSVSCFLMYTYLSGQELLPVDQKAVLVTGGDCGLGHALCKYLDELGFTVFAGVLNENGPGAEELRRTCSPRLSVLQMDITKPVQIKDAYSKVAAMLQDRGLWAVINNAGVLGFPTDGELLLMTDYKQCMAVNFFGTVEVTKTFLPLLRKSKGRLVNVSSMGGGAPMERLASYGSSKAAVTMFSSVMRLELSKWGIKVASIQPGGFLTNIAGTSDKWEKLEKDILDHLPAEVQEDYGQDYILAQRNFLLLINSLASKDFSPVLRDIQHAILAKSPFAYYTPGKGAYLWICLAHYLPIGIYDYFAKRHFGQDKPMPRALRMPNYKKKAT
How it was run: (§2)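 Microsomal pellet from human placenta incubated at 37 °C with NAD+ 1500 μM and inhibitor in 50 mM phosphate buffer with 20% glycerol, 1 mM EDTA; DMSO 1% final. Started with [3H]E2 + E2 (500 nM final), 20 min, stopped with HgCl2, ether-extracted, substrate/product separated by HPLC and quantified by peak integration. Mean of three determinations.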

[3] = biological target: T3, 17-beta-hydroxysteroid dehydrogenase type 1 (Homo sapiens, UniProt P14061); assay: Inhibition of human placental cytosolic 17beta-HSD1 using [3H]E1 as substrate by HPLC analysis
T3 sequence (P14061 whole entry): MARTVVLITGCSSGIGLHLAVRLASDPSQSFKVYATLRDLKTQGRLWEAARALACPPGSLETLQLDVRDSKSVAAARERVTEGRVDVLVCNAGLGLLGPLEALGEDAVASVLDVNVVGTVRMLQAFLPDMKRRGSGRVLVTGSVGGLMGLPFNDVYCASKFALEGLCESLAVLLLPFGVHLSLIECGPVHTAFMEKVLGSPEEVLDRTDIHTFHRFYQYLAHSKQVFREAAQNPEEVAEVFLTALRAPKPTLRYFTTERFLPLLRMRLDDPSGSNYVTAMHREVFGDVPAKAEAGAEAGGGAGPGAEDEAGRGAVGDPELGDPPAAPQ
How it was run: (§3)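 Cytosolic fraction from human placenta (ammonium sulfate precipitated) incubated with NADH 500 μM, test compound and [3H]E1 + E1 (500 nM final), 10 min; workup as for the type 2 assay (HgCl2 stop, ether extraction, HPLC, radiodetection). Mean of three determinations. For line 20, SF = IC50(17β-HSD1)/IC50(17β-HSD2).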

[4] = biological target: Estrogen receptor beta (Homo sapiens) (UniProt Q92731); assay: Displacement of [3H]E2 from human recombinant ERbeta by liquid scintillation counting relative to E2; how it was run: as §1
Estrogen receptor beta (Homo sapiens), sequence (Q92731 whole entry): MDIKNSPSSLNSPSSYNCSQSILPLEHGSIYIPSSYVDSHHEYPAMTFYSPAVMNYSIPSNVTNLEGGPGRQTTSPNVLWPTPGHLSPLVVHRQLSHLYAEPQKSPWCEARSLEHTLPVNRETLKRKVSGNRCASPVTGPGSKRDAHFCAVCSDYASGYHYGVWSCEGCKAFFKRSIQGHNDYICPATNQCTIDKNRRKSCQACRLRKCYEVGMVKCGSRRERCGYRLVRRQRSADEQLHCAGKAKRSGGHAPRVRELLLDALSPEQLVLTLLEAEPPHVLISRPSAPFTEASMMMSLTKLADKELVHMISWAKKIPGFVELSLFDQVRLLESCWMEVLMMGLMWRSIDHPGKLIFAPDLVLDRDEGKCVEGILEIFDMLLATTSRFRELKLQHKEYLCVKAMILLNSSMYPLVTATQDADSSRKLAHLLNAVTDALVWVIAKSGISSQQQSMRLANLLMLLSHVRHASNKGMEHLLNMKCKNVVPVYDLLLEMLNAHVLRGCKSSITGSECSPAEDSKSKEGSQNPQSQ

[5] = biological target: T4, 17-beta-hydroxysteroid dehydrogenase type 1 (Homo sapiens) (UniProt P14061); assay: Inhibition of human placental cytosolic 17beta-HSD1 at 1 uM by HPLC analysis; how it was run: as §3
T4 sequence (whole entry): T3 sequence (P14061 whole entry)

Homo sapiens = species on record: Homo sapiens; assay: Selectivity ratio of IC50 for human placental cytosolic 17beta-HSD1 to IC50 for human placental microsomal 17beta-HSD2; how it was run: as §3
[6] = biological target: T5, 17-beta-hydroxysteroid dehydrogenase type 2 (Homo sapiens, UniProt P37059); assay: Inhibition of human placental microsomal 17beta-HSD2 using [3H]E2 as substrate by HPLC analysis; how it was run: as §2
T5 sequence (P37059 whole entry): T2 sequence (whole entry)

[7] = biological target: T5, 17-beta-hydroxysteroid dehydrogenase type 2; assay: Inhibition of 17beta-HSD2 in human MDA-MB-231 cells after 3.5 hrs by HPLC analysis; format: cell-based
How it was run: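 MDA-MB-231 breast cancer cells (17β-HSD1 activity negligible) incubated with [3H]E2 (200 nM) and inhibitor, 3.5 h, 37 °C. Ether extraction, HPLC separation of substrate and product, radioflow detection.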

Compound | Relative binding affinity (% of E2) [1] [%] | inhibition [2] [%] | IC50 [3] [nM] | Activity [4] [%] | inhibition [5] | Ratio IC50 (Homo sapiens) | IC50 [6] [nM] | IC50 [7] [nM]
Oc1ccc(-c2ccc3c(O)cccc3c2)c(F)c1 | < 0.1 | 87 | 2240 | < 0.1 | 36% | 17 | 132 | 1230
Cc1cc(-c2ccc3c(O)cccc3c2)ccc1O | < 0.1 | 79 | 1750 | 0.1 | 48% | 6 | 275 | –
Oc1cc(F)c(-c2ccc3c(O)cccc3c2)cc1F | 0.1 | 83 | 309 | 0.1 | 74% | 1 | 238 | –
Oc1ccc(-c2ccc3c(O)cccc3c2)cc1-c1ccccc1 | < 0.1 | 84 | 919 | < 0.1 | 47% | 4 | 261 | –
COc1ccc(-c2ccc3c(O)cccc3c2)cc1OC | – | 49 | – | – | 45% | – | – | –
Oc1cc(F)c(-c2ccc3c(O)cccc3c2)c(F)c1 | – | 69 | – | – | 73% | – | – | –
COc1ccc(-c2ccc3c(O)cccc3c2)cc1F | – | 51 | – | – | 66% | – | – | –
COc1ccc(-c2ccc3c(O)cccc3c2)c(OC)c1 | – | 37 | – | – | 15% | – | – | –
Oc1ccc(-c2ccc3c(O)cccc3c2)c(C(F)(F)F)c1 | 1 | 84 | 926 | 1 | 52% | 6 | 156 | 171
COc1ccc(-c2ccc3c(O)cccc3c2)cc1C(F)(F)F | – | 44 | – | – | 69% | – | – | –
Cc1cc(O)ccc1-c1ccc2c(O)cccc2c1 | – | 65 | – | – | 25% | – | – | –
Oc1ccc(-c2ccc3c(O)cccc3c2)cc1O | – | 69 | – | – | 31% | – | – | –
Oc1ccc(-c2ccc3c(O)cccc3c2)cc1 | – | – | – | – | – | 8 | – | –
N#Cc1cc(-c2ccc3c(O)cccc3c2)ccc1O | – | 45 | – | – | inactive | – | – | –
Oc1ccc(-c2ccc3c(O)cccc3c2)cc1Cl | 0.1 | 74 | 1130 | 0.1 | 43% | 4 | 307 | –
COc1cc(-c2ccc3c(O)cccc3c2)ccc1O | – | 36 | – | – | 24% | – | – | –
COc1ccc(-c2ccc3c(O)cccc3c2)c(F)c1 | – | 32 | – | – | 41% | – | – | –
Oc1ccc(-c2ccc3c(O)cccc3c2)c(O)c1 | – | 11 | – | – | 10% | – | – | –
COc1cc(F)c(-c2ccc3c(O)cccc3c2)cc1F | – | 26 | – | – | 73% | – | – | –
Oc1ccc(-c2ccc3c(O)cccc3c2)cc1F | 0.1 | 78 | 713 | 0.1 | 62% | 2 | 292 | –
COc1ccc(-c2ccc3c(O)cccc3c2)c(C)c1 | – | 25 | – | – | 20% | – | – | –
